Measurements from ChEMBL document CHEMBL3997766, “Synthesis and pre-clinical studies of new amino-acid ester thiazolide prodrugs” (Eur J Med Chem, 2017).

Key:
Plasma [1] = test: Drug metabolism in Sprague-Dawley rat assessed as tizoxanide-glucuronide formation in plasma at 30 mg/kg, po administered as single dose measured after 5 mins; assay type: ADME, organism-based; conditions: in vivo
How it was run: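 Plasma tizoxanide and tizoxanide glucuronide were measured and PK parameters derived. AUCs were dose-corrected to 30 mg/kg for bioavailability.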

Rattus norvegicus [2] = test: Toxicity in Sprague-Dawley rat assessed as decrease in absolute kidney weight at 75 mg/kg administered as oral gavage qd for 28 consecutive days measured on day 29; assay type: organism-based; conditions: in vivo
How it was run: (§1)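 Sub-acute study in Sprague-Dawley rats dosed orally with a suspension at 10, 30 and 75 mg/kg once daily for 28 consecutive days. Four groups of up to 30 rats each (15M/15F).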

Rattus norvegicus [3] = test: Toxicity in Sprague-Dawley rat assessed as decrease in serum total protein level at 75 mg/kg administered as oral gavage qd for 28 consecutive days followed by 2 weeks recovery period measured on day 43; assay type: organism-based; conditions: in vivo, 336 h; how it was run: as §1
Rattus norvegicus [4] = test: Toxicity in Sprague-Dawley rat assessed as epithelial hyperplasia in stomach at 30 to 75 mg/kg administered as oral gavage qd for 28 consecutive days measured on day 29 by microscopic method; assay type: organism-based; conditions: in vivo
How it was run: (§2)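 Sub-acute study in Sprague-Dawley rats: 10, 30 or 75 mg/kg given orally once a day for 28 consecutive days as a yellow suspension. There were 4 groups of up to 30 rats each (15M/15F), including a control. Body weight, clinical observations and terminal findings were assessed.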

Rattus norvegicus [5] = test: Toxicity in Sprague-Dawley rat assessed as eosinophilic cytoplasmic bodies in leukocytes of duodenum at 75 mg/kg administered as oral gavage qd for 28 consecutive days measured on day 29 by microscopic method; assay type: organism-based; conditions: in vivo; how it was run: as §1
Rattus norvegicus [6] = test: Toxicity in Sprague-Dawley rat assessed as body weight gain at 75 mg/kg administered as oral gavage qd for 28 consecutive days measured during last 2 weeks of dosing relative to control; assay type: organism-based; conditions: in vivo, 336 h; how it was run: as §1
Rattus norvegicus [7] = test: Toxicity in Sprague-Dawley rat assessed as hemorrhage in duodenum at 75 mg/kg administered as oral gavage qd for 28 consecutive days followed by 2 weeks recovery period by microscopic method; assay type: organism-based; conditions: in vivo, 336 h; how it was run: as §1
Rattus norvegicus [8] = test: Neurotoxicity in Sprague-Dawley rat assessed as decreased abdominal tone at 1000 mg/kg administered via oral gavage as single dose after 4 to 24 hrs; assay type: toxicity, organism-based; conditions: in vivo
How it was run: (§3)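 Three groups of 10 rats (5M/5F) received a single dose by oral gavage of 100, 300 or 1000 mg/kg, and an untreated group served as control. Clinical signs of CNS effects were recorded at 4 and 24 h after treatment.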

Rattus norvegicus [9] = test: Neurotoxicity in Sprague-Dawley rat assessed as tremors at 1000 mg/kg administered as single dose via oral gavage after 4 to 24 hrs; assay type: toxicity, organism-based; conditions: in vivo; how it was run: as §3
Rattus norvegicus [10] = test: Toxicity in Sprague-Dawley rat assessed as increase in liver to body weight ratio at 75 mg/kg administered as oral gavage qd for 28 consecutive days measured on day 29; assay type: organism-based; conditions: in vivo; how it was run: as §1
Rattus norvegicus [11] = test: Neurotoxicity in Sprague-Dawley rat at 100 to 300 mg/kg, po administered via gavage as single dose after 4 to 24 hrs; assay type: toxicity, organism-based; conditions: in vivo
How it was run: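 CNS safety study in rats: single oral-gavage doses of 100, 300 or 1000 mg/kg to 3 groups of 10 (5M/5F), with an untreated control group. Clinical signs (activity, abdominal tone, breathing, tremors, pain response) were recorded at 4 and 24 h after dosing, and mortality was noted.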

Plasma [12] = test: Drug metabolism in Sprague-Dawley rat assessed as Tizoxanide in plasma at 28 mg/kg, po measured at 0.083 hrs post dose; assay type: ADME, organism-based; conditions: in vivo
Rattus norvegicus [13] = test: Neurotoxicity in Sprague-Dawley rat assessed as decrease in pain response at 1000 mg/kg administered as single dose via oral gavage after 4 to 24 hrs; assay type: toxicity, organism-based; conditions: in vivo; how it was run: as §3
Canis familiaris [14] = test: Toxicity in Beagle dog assessed as early death at 5 to 25 mg/kg, po administered as gelatin capsule once daily for 28 days measured on day 29; assay type: organism-based, Canis lupus familiaris; conditions: in vivo, 672 h
How it was run: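 Sub-acute study in Beagle dogs: 5, 15 or 25 mg/kg/day given orally in a single gelatin capsule once a day for 28 consecutive days to assess systemic exposure and toxicity, with NOAEL determination.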

Plasma [15] = test: Prodrug activation in Sprague-Dawley rat assessed as tizoxanide formation in plasma at 6.3 mg/kg, iv administered as single dose measured after 5 mins; assay type: organism-based; conditions: in vivo
How it was run: (§4)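 Rats in groups of three got a single oral dose (30 mg/kg) or a single intravenous injection (6 mg/kg). Serial blood samples were taken at 5, 10, 15 and 30 min and at 1, 2, 4, 8, 23 and 24 h post-dose for plasma drug and glucuronide levels. Bioavailability came from oral versus intravenous AUC after dose correction to 30 mg/kg.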

Rattus norvegicus [16] = test: Toxicity in Sprague-Dawley rat assessed as early death at 10 to 75 mg/kg administered as oral gavage qd for 28 consecutive days measured up to day 43; assay type: organism-based; conditions: in vivo; how it was run: as §2
Rattus norvegicus [17] = test: Elimination half life in Sprague-Dawley rat assessed as Tizoxanide level at 6.3 mg/kg, iv administered as single dose; assay type: ADME, organism-based; conditions: in vivo
Rattus norvegicus [18] = test: Tmax in Sprague-Dawley rat assessed as Tizoxanide level in plasma at 28 mg/kg, po; assay type: ADME, organism-based; conditions: in vivo; how it was run: as §4
Rattus norvegicus [19] = test: Toxicity in Sprague-Dawley rat assessed as mixed cell inflammation in stomach at 75 mg/kg administered as oral gavage qd for 28 consecutive days followed by 2 weeks recovery period by microscopic method; assay type: organism-based; conditions: in vivo, 336 h; how it was run: as §1
Rattus norvegicus [20] = test: Toxicity in Sprague-Dawley rat assessed as hemorrhage in stomach at 30 to 75 mg/kg administered as oral gavage qd for 28 consecutive days measured on day 29 by microscopic method; assay type: organism-based; conditions: in vivo; how it was run: as §2
Canis familiaris [21] = test: Toxicity in Beagle dog assessed as thickened duodenum up to 25 mg/kg, po administered as gelatin capsule once daily for 28 days measured on day 29; assay type: organism-based, Canis lupus familiaris; conditions: in vivo, 672 h
How it was run: (§5)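 Sub-acute study in Beagle dogs dosed orally by gelatin capsule at 5, 15 and 25 mg/kg once a day for 28 consecutive days.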

Rattus norvegicus [22] = test: Toxicity in Sprague-Dawley rat assessed as epithelial hyperplasia in stomach at 75 mg/kg administered as oral gavage qd for 28 consecutive days followed by 2 weeks recovery period by microscopic method; assay type: organism-based; conditions: in vivo, 336 h; how it was run: as §1
Rattus norvegicus [23] = test: Toxicity in Sprague-Dawley rat assessed as eosinophilic cytoplasmic bodies in epithelial cells of duodenum at 75 mg/kg administered as oral gavage qd for 28 consecutive days measured on day 29 by microscopic method; assay type: organism-based; conditions: in vivo; how it was run: as §1
Plasma [24] = test: Drug metabolism in Sprague-Dawley rat assessed as tizoxanide-glucuronide level in plasma administered via oral gavage qd for 28 consecutive days; assay type: ADME
How it was run: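 In a sub-acute study, Sprague-Dawley rats were dosed once daily for 28 consecutive days at 10, 30 or 75 mg/kg, given as a yellow suspension. There were four groups of up to 30 rats each (15M/15F) to assess systemic exposure.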

Rattus norvegicus [25] = test: Toxicity in Sprague-Dawley rat assessed as increase in serum chloride level at 30 mg/kg administered as oral gavage qd for 28 consecutive days followed by 2 weeks recovery period measured on day 43; assay type: organism-based; conditions: in vivo, 336 h; how it was run: as §1
Canis familiaris [26] = test: Toxicity in Beagle dog assessed as body weight gain up to 25 mg/kg, po administered as gelatin capsule once daily for 28 days measured on day 29; assay type: organism-based, Canis lupus familiaris; conditions: in vivo, 672 h; how it was run: as §5

How did the Drug metabolism (Plasma [1]) turn out when `CC(C)(C)[C@H](N)C(=O)Oc1ccccc1C(=O)Nc1ncc([N+](=O)[O-])s1.Cl` was run?
The Drug metabolism was “Metabolite_Detected”.

And the Activity (Rattus norvegicus [2])?
The Activity was “Toxic”.

What about the Activity (Rattus norvegicus [3]) of the same compound?
The Activity was “Toxic”.

What about the Activity (Rattus norvegicus [4]) of the same compound?
Its Activity is “Toxic”.

And the Activity (Rattus norvegicus [5])?
The Activity was “Toxic”.

And the Activity (Rattus norvegicus [6])?
Its Activity is 4 to 5%.

What about the Activity (Rattus norvegicus [7]) of the same compound?
Its Activity is “Non-Toxic”.

And the Activity (Rattus norvegicus [8])?
Its Activity is “Toxic”.

And the Activity (Rattus norvegicus [9])?
The Activity was “Toxic”.

What about the Activity (Rattus norvegicus [10]) of the same compound?
The Activity was “Toxic”.

What about the Activity (Rattus norvegicus [11]) of the same compound?
The Activity was “Non-Toxic”.

What about the Drug metabolism (Plasma [12]) of the same compound?
Its Drug metabolism is “Metabolite_Detected”.

And the Activity (Rattus norvegicus [13])?
The Activity was “Toxic”.

And the Activity (Canis familiaris [14])?
Its Activity is “Non-Toxic”.

What about the Drug metabolism (Plasma [15]) of the same compound?
The Drug metabolism was “Metabolite_Detected”.

And the Activity (Rattus norvegicus [16])?
Its Activity is “Non-Toxic”.

And the “beta t1/2” value (Rattus norvegicus [17])?
Its value is 22.8 min.

And the Tmax (Rattus norvegicus [18])?
Its Tmax is 5 to 15 min.

What about the Activity (Rattus norvegicus [19]) of the same compound?
Its Activity is “Non-Toxic”.

And the Activity (Rattus norvegicus [20])?
Its Activity is “Toxic”.

What about the Activity (Canis familiaris [21]) of the same compound?
The Activity was “Non-Toxic”.

And the Activity (Rattus norvegicus [22])?
Its Activity is “Non-Toxic”.

And the Activity (Rattus norvegicus [23])?
Its Activity is “Toxic”.

What about the Drug metabolism (Plasma [24]) of the same compound?
The Drug metabolism was “Dose-dependent effect”.

And the Activity (Rattus norvegicus [25])?
Its Activity is “Toxic”.

And the Activity (Canis familiaris [26])?
Its Activity is “Non-Toxic”.
